How the values were obtained:
[1] = Inhibition of mouse RML prion protein infected in mouse ScN2a-cl3 cells after 5 days; format: cell-based; settings: N2a-cl3, 120 h
[2] = Unbound fraction in mouse brain; format: ADME, tissue-based
How it was run: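 The fraction unbound in mouse brain tissue was estimated with an in vitro brain tissue binding assay.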

[3] = AUC in mouse brain at 40 mg/kg, po administered as single dose; format: ADME, organism-based; set-up: dose 40 mg/kg, route oral
[4] = Drug concentration at steady state in mouse brain assessed as total compound level in brain homogenates at 40 mg/kg/day, po measured after 3 days; format: ADME, organism-based; set-up: route oral; settings: brain homogenate, read-out: Css
How it was run: (§1)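 Mice received compound mixed into a liquid rodent diet for 3 days at about 40, 80, 130 or 210 mg kg-1 day-1. Plasma and brain were collected at the end of the last dosing cycle, at a single time point, and analysed as in the single-dose PK studies. Values are total drug in brain homogenate and are treated as pseudo-steady-state concentrations.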

[5] = Drug concentration at steady state in mouse brain assessed as total compound level in brain homogenates at 80 mg/kg/day, po measured after 3 days; format: ADME, organism-based; set-up: route oral; settings: brain homogenate, read-out: Css; how it was run: as §1
[6] = Drug concentration at steady state in mouse brain assessed as total compound level in brain homogenates at 130 mg/kg/day, po measured after 3 days; format: ADME, organism-based; set-up: route oral; settings: brain homogenate, read-out: Css; how it was run: as §1
[7] = Drug concentration at steady state in mouse brain assessed as total compound level in brain homogenates at 210 mg/kg/day, po measured after 3 days; format: ADME, organism-based; set-up: route oral; settings: brain homogenate, read-out: Css; how it was run: as §1
[8] = Volume of distribution at steady state in FVB mouse plasma at 1 mg/kg, iv administered as single dose; format: ADME, organism-based; set-up: dose 1 mg/kg, route intravenous; settings: read-out: Vdss
How it was run: (§2)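 Female FVB mice were given a single dose, 1 mg/kg iv or 10 mg/kg po, and plasma and brain were analysed separately. Brain samples were whole-brain homogenate. Parameters came from concentration–time curves: Vss, clearance, half-life, Cmax, AUC, brain/plasma AUC ratio and bioavailability.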

[9] = Clearance in FVB mouse plasma at 1 mg/kg, iv administered as single dose; format: ADME, organism-based; set-up: dose 1 mg/kg, route intravenous; how it was run: as §2
[10] = Half life in FVB mouse plasma at 1 mg/kg, iv administered as single dose; format: ADME, organism-based; set-up: dose 1 mg/kg, route intravenous; how it was run: as §2
[11] = Half life in FVB mouse plasma at 10 mg/kg, po administered as single dose; format: ADME, organism-based; set-up: dose 10 mg/kg, route oral; how it was run: as §2
[12] = Cmax in FVB mouse plasma at 1 mg/kg, iv administered as single dose; format: ADME, organism-based; set-up: dose 1 mg/kg, route intravenous; how it was run: as §2
[13] = Cmax in FVB mouse plasma at 10 mg/kg, po administered as single dose; format: ADME, organism-based; set-up: dose 10 mg/kg, route oral; how it was run: as §2
[14] = Cmax in FVB mouse brain at 10 mg/kg, po administered as single dose; format: ADME, organism-based; set-up: dose 10 mg/kg, route oral; how it was run: as §2
[15] = AUC in FVB mouse plasma at 1 mg/kg, iv administered as single dose; format: ADME, organism-based; set-up: dose 1 mg/kg, route intravenous
[16] = AUC in FVB mouse plasma at 10 mg/kg, po administered as single dose; format: ADME, organism-based; set-up: dose 10 mg/kg, route oral
[17] = AUC in FVB mouse brain at 10 mg/kg, po administered as single dose; format: ADME, organism-based; set-up: dose 10 mg/kg, route oral
[18] = Ratio of drug level in brain to plasma in FVB mouse brain at 10 mg/kg, po administered as single dose; format: ADME, organism-based; set-up: dose 10 mg/kg, route oral; settings: brain and plasma, read-out: BPR; how it was run: as §2
[19] = Oral bioavailability in FVB mouse […] at 10 mg/kg administered as single dose; format: ADME, organism-based; settings: plasma; how it was run: as §2
[20] = test system: Brain; assay: (§3) AUC in mouse brain at 10 mg/kg, po administered as single dose; format: ADME, organism-based; set-up: dose 10 mg/kg, route oral; settings: in vivo
[21] = test system: Plasma; assay: (§4) AUC in mouse plasma at 10 mg/kg, po administered as single dose; format: ADME, organism-based; set-up: dose 10 mg/kg, route oral; settings: in vivo
[22] = test system: Mus musculus; assay: Antiprion activity against mouse RML prion protein infected in mouse assessed as mouse survival at 210 mg/kg/day (reference value: 118 +/- 1 days); format: organism-based
[23] = test system: Mus musculus; assay: Antiprion activity against mouse Scrapie prion protein ME7 infected in mouse assessed as mouse survival at 210 mg/kg/day (reference value: 126 +/- 2 days); format: organism-based
[24] = test system: Cervus elaphus nelsoni; assay: Antiprion activity against elk PrpC protein infected in mouse chronic wasting disease model assessed as increase in mouse survival (reference value: 108 +/- 3 days)
[25] = test system: Mus musculus; assay: Increase in survival in sc dosed mouse prion disease model assessed as increase in survival; format: functional
[26] = test system: Mus musculus; assay: Increase in survival in sc dosed mouse prion disease model assessed as extension of survival relative to untreated control; format: functional
[27] = (§5) Cmax in mouse brain at 10 mg/kg, po administered as single dose; format: ADME, organism-based; set-up: dose 10 mg/kg, route oral; settings: brain
[28] = as §3; format: ADME, organism-based; set-up: dose 10 mg/kg, route oral; settings: brain
[29] = as §4; format: ADME, organism-based; set-up: dose 10 mg/kg, route oral; settings: plasma
[30] = test system: Brain; assay: as §5; format: ADME, organism-based; set-up: dose 10 mg/kg, route oral; settings: in vivo

SMILES: Cc1cccc(Nc2nc(-c3ccc(N4CCOCC4)cc3)cs2)n1
- EC50 [1]: 51 nM

SMILES: Cc1cccc(Nc2nc(-c3ccc(-c4ccccc4)cc3)cs2)n1
- fraction unbound [2]: 0.08
- EC50 [1]: 1300 nM
- AUC [3]: 303 µM·h
- concentration at 72 h [4]: 8700 nM
- concentration at 72 h [5]: 19300 nM
- concentration at 72 h [6]: 31800 nM
- concentration at 72 h [7]: 37400 nM
- Vd [8]: 2.46 L/kg
- clearance [9]: 15.3 mL/min/kg
- half-life [10]: 2.16 h
- half-life [11]: 4.65 h
- Cmax [12]: 2490 nM
- Cmax [13]: 1660 nM
- Cmax [14]: 2450 nM
- AUC [15]: 2.78 µM·h
- AUC [16]: 11.2 µM·h
- AUC [17]: 29.1 µM·h
- Kp [18]: 2.6
- bioavailability [19]: 40.3%
- AUC [20]: 9.78 µM·h
- AUC [21]: 6.99 µM·h
- Survival [22]: 204 days
- Survival [23]: 214 days
- Survival [24]: 237 days

SMILES: O=C(CN1CCCC1)Nc1ccc(Cc2ccc(NC(=O)CN3CCCC3)cc2)cc1
- Survival [25]: 20%
- Activity [26]: 12%

SMILES: c1ccc2cc(Nc3nc(-c4ccncc4)cs3)ncc2c1
- AUC [3]: 59.1 µM·h
- concentration at 72 h [4]: 20 nM
- concentration at 72 h [5]: 80 nM
- concentration at 72 h [6]: 40 nM
- concentration at 72 h [7]: 100 nM

SMILES: Cc1ccnc(Nc2nc(-c3ccc(-c4ccccn4)s3)cs2)c1
- fraction unbound [2]: 0.08
- AUC [3]: 60.2 µM·h
- Vd [8]: 12.6 L/kg
- clearance [9]: 151 mL/min/kg
- half-life [10]: 1.18 h
- half-life [11]: 0.98 h
- Cmax [12]: 520 nM
- Cmax [13]: 430 nM
- Cmax [14]: 1620 nM
- AUC [15]: 0.3 µM·h
- AUC [16]: 0.82 µM·h
- AUC [17]: 4.54 µM·h
- Kp [18]: 5.53
- bioavailability [19]: 27.3%

SMILES: Cc1ccc(Nc2nc(-c3ccc(-c4ccccn4)s3)cs2)nc1
- EC50 [1]: 1200 nM
- AUC [3]: 4.6 µM·h

SMILES: C(=N/Nc1ccc(-c2cnco2)cc1)/c1ccncc1
- Vd [8]: 1.53 L/kg
- clearance [9]: 76 mL/min/kg
- half-life [10]: 0.22 h
- half-life [11]: 1.01 h
- Cmax [12]: 1760 nM
- Cmax [13]: 830 nM
- Cmax [14]: 460 nM
- AUC [15]: 0.83 µM·h
- AUC [16]: 2.06 µM·h
- AUC [17]: 1.06 µM·h
- Kp [18]: 0.51
- bioavailability [19]: 24.8%

SMILES: O=C(Nc1nc(-c2ccc(-c3ccccc3)cc2)cs1)C1CC1
- Cmax [27]: 4340 nM
- AUC [28]: 18.6 µM·h
- AUC [29]: 12.7 µM·h

SMILES: Cc1cccc(Nc2nc(-c3ccc(-c4cccnc4)cc3)cs2)n1
- EC50 [1]: 68 nM
- Cmax [30]: 2460 nM
- AUC [20]: 10.9 µM·h
- AUC [21]: 15.6 µM·h

SMILES: Cc1ccc(Nc2nc(-c3cc(-c4ccccc4)no3)cs2)nc1
- EC50 [1]: 950 nM
- AUC [3]: 23.2 µM·h
- concentration at 72 h [4]: 880 nM
- concentration at 72 h [5]: 5390 nM
- concentration at 72 h [6]: 23300 nM
- concentration at 72 h [7]: 12600 nM

SMILES: Cc1ccnc(Nc2nc(-c3ccncc3)cs2)c1
- EC50 [1]: 5000 nM
- AUC [3]: 34.6 µM·h

SMILES: Cc1cccc(Cn2cc(-c3ccc(-c4cccnc4)cc3)cn2)n1
- EC50 [1]: > 10000 nM

SMILES: c1ccc2cc(Nc3nc(-c4cc5ccccc5o4)cs3)ncc2c1
- EC50 [1]: 920 nM
- AUC [3]: 10.9 µM·h

SMILES: Cc1cccc(Nc2nc(-c3ccc(-c4ccnn4C)cc3)cs2)n1
- EC50 [1]: 89 nM

SMILES: Cc1cccc(Nc2nc(-c3cc4ccccc4o3)cs2)n1
- EC50 [1]: 1500 nM
- AUC [3]: 65.4 µM·h
- concentration at 72 h [4]: 1310 nM
- concentration at 72 h [5]: 2700 nM
- concentration at 72 h [6]: 3740 nM
- concentration at 72 h [7]: 3230 nM

SMILES: Cc1cccc(Nc2nc(-c3ccc(-c4ccncc4)cc3)cs2)n1
- EC50 [1]: 87 nM
- Cmax [30]: 500 nM
- AUC [20]: 1.68 µM·h

SMILES: Cc1ccc(Nc2nc(-c3ccncc3)cs2)nc1
- EC50 [1]: 1600 nM
- AUC [3]: 9.7 µM·h

SMILES: COc1ccc(-c2csc(Nc3cc4ccccc4cn3)n2)cc1OC
- AUC [3]: 6.3 µM·h
- concentration at 72 h [4]: 30 nM
- concentration at 72 h [5]: 60 nM
- concentration at 72 h [6]: 140 nM
- concentration at 72 h [7]: 320 nM
